ChEMBL document CHEMBL1157057, “Iridoids and lignans from Valeriana jatamansi” (J Nat Prod, 2010)

How the values were obtained:
Assay type in all cases: functional, cell-based
Bel-7402 = test: Cytotoxicity against human Bel7402 cells after 24 hrs by MTT assay
In short: (§1)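 Human cancer cell lines from ATCC were seeded at 3000 cells per well and dosed 24 h after seeding across a range of concentrations. After 24 h of compound exposure, MTT was added and incubation continued another 24 h. Viability was read as absorbance at 570 nm and IC50 calculated. Paclitaxel was the positive control.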

PC-3M = test: (§2) Cytotoxicity against human PC3M cells after 24 hrs by MTT assay; in short: as §1
HCT-8 = test: Cytotoxicity against human HCT8 cells after 24 hrs by MTT assay; in short: as §1
A549 = test: Cytotoxicity against human A549 cells after 24 hrs by MTT assay; in short: as §1
[1] = as §2; details: PC-3M; in short: as §1

| SMILES | Activity (Bel-7402) | Activity (PC-3M) | Activity (HCT-8) | Activity (A549) | IC50 [1] | IC50 (HCT-8; HCT-8, 24 h) |
| --- | --- | --- | --- | --- | --- | --- |
| C[C@H]1COC(=O)[C@H]2[C@@H]1C[C@H](O)[C@@]2(C)O | Not toxic | Not toxic | Not toxic | Not toxic |  |  |
| COc1cc(C[C@H]2CO[C@H](c3ccc(O)c(OC)c3)[C@H]2COC(=O)CC(C)C)ccc1O [(+)-9'-ISOVALEROXYLARICIRESINOL] | Not toxic |  |  | Not toxic | 8.1 µM | 5.3 µM |
| C=C1[C@H]2OC[C@H]3[C@@H]1C[C@H](O)[C@@]3(C)O2 | Not toxic | Not toxic | Not toxic | Not toxic |  |  |
| C=C1[C@H]2OC(=O)[C@H]3[C@@H]1C[C@H](O)[C@@]3(C)O2 | Not toxic | Not toxic | Not toxic | Not toxic |  |  |
| C=C1COC(=O)[C@H]2[C@@H]1C[C@H](O)[C@@]2(C)O | Not toxic | Not toxic | Not toxic | Not toxic |  |  |
| C=C1CO[C@@]2(CO)C(CO)=CC[C@H]12 | Not toxic | Not toxic | Not toxic | Not toxic |  |  |
| C=C(C=O)[C@H]1C[C@H](O)[C@@](C)(O)[C@H]1C(=O)OC | Not toxic | Not toxic | Not toxic | Not toxic |  |  |
| C=C1[C@H]2O[C@@H](O)[C@H]3[C@@H]1C[C@H](O)[C@@]3(C)O2 | Not toxic | Not toxic | Not toxic | Not toxic |  |  |
| C[C@]12O[C@@H]3OC(=O)[C@H]1[C@H](C[C@@H]2O)[C@H]3CO | Not toxic | Not toxic | Not toxic | Not toxic |  |  |
| C=C(CO)[C@H]1C[C@H](O)[C@@](C)(O)[C@H]1CO | Not toxic | Not toxic | Not toxic | Not toxic |  |  |
| C[C@@H]1COC(=O)[C@H]2[C@@H]1C[C@H](O)[C@@]2(C)O | Not toxic | Not toxic | Not toxic | Not toxic |  |  |
| CO[C@@H]1O[C@]2(C)[C@@H](O)C[C@@H]3[C@H]1COC(=O)[C@@H]32 | Not toxic | Not toxic | Not toxic | Not toxic |  |  |
| CO[C@H]1OC(=O)[C@H]2[C@@H]3C[C@H](O)[C@@]2(C)OC[C@H]13 | Not toxic | Not toxic | Not toxic | Not toxic |  |  |
| C=C(C=O)[C@@]1(O)C[C@H](OC(C)=O)C(CO)=C1C=O | Not toxic | Not toxic | Not toxic | Not toxic |  |  |
